Test results reported in ChEMBL document CHEMBL5247578, “Effective synthesis of benzimidazoles-imidazo[1,2-a]pyrazine conjugates: A comparative study of mono-and bis-benzimidazoles for antitumor activity” (Eur J Med Chem, 2019).

Legend:
Type in all cases: functional
MOLT-4 = test: Antiproliferative activity against human MOLT-4 cells assessed as cell growth inhibition by measuring lethal concentration incubated for 48 hrs by sulforhodamine B assay; settings: read-out: LC50 (the source's name)
T47D = test: Antiproliferative activity against human T47D cells assessed as cell growth inhibition at 10 uM incubated for 48 hrs by sulforhodamine B assay relative to control
Procedure, shortened: (§1)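 NCI-60 single-dose screen at 10^-5 M. Cells grown in RPMI 1640 with 5% FBS and 2 mM L-glutamine, plated at 5,000–40,000 cells/well, and preincubated 24 h. Drug (DMSO stock) added and incubated 48 h at 37 °C, 5% CO2. Adherent cells fixed with cold TCA, stained with 0.4% SRB in 1% acetic acid, dye solubilized in 10 mM trizma base, A515 read. Percent growth taken against time-zero and untreated control.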

MDA-MB-231 = test: Antiproliferative activity against human MDA-MB-231 cells assessed as cell growth inhibition at 10 uM incubated for 48 hrs by sulforhodamine B assay relative to control; procedure, shortened: as §1
DU-145 = test: Antiproliferative activity against human DU-145 cells assessed as cell growth inhibition at 10 uM incubated for 48 hrs by sulforhodamine B assay relative to control
Procedure, shortened: (§2)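 NCI-60 one-dose prescreen at 10^-5 M. Cells grown in RPMI 1640 with 5% FBS and 2 mM glutamine, preincubated 24 h, then exposed 48 h at 37 °C. Adherent lines TCA-fixed, SRB-stained, A515 read. Growth percent relative to time-zero and control; negative values mean cell kill.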

UO-31 = test: Antiproliferative activity against human UO-31 cells assessed as cell growth inhibition at 10 uM incubated for 48 hrs by sulforhodamine B assay relative to control; procedure, shortened: as §1
TK-10 = test: Antiproliferative activity against human TK-10 cells assessed as cell growth inhibition at 10 uM incubated for 48 hrs by sulforhodamine B assay relative to control; procedure, shortened: as §1
CAKI-1 = test: Antiproliferative activity against human CAKI-1 cells assessed as cell growth inhibition at 10 uM incubated for 48 hrs by sulforhodamine B assay relative to control
Procedure, shortened: (§3)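 Single-dose NCI-60 prescreen at 10^-5 M. Cells in RPMI 1640 with 5% FBS and 2 mM L-glutamine, seeded 5,000–40,000 cells/well with 24 h preincubation, then drug exposure for 48 h at 37 °C under 5% CO2. Growth read by SRB staining of TCA-fixed cells at 515 nm against time-zero and untreated controls. Negative growth values denote cell kill.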

786-0 = test: Antiproliferative activity against human 786-0 cells assessed as cell growth inhibition at 10 uM incubated for 48 hrs by sulforhodamine B assay relative to control; procedure, shortened: as §3
SK-OV-3 = test: Antiproliferative activity against human SK-OV-3 cells assessed as cell growth inhibition at 10 uM incubated for 48 hrs by sulforhodamine B assay relative to control; procedure, shortened: as §1
OVCAR-4 = test: Antiproliferative activity against human OVCAR-4 cells assessed as cell growth inhibition at 10 uM incubated for 48 hrs by sulforhodamine B assay relative to control; procedure, shortened: as §1
IGROV-1 = test: Antiproliferative activity against human IGROV-1 cells assessed as cell growth inhibition at 10 uM incubated for 48 hrs by sulforhodamine B assay relative to control; procedure, shortened: as §1
UACC-62 = test: Antiproliferative activity against human UACC-62 cells assessed as cell growth inhibition at 10 uM incubated for 48 hrs by sulforhodamine B assay relative to control; procedure, shortened: as §1
UACC-257 = test: Antiproliferative activity against human UACC-257 cells assessed as cell growth inhibition at 10 uM incubated for 48 hrs by sulforhodamine B assay relative to control; procedure, shortened: as §1
SK-MEL-28 = test: Antiproliferative activity against human SK-MEL-28 cells assessed as cell growth inhibition at 10 uM incubated for 48 hrs by sulforhodamine B assay relative to control; procedure, shortened: as §1
MDA-MB-435 = test: Antiproliferative activity against human MDA-MB-435 cells assessed as cell growth inhibition at 10 uM incubated for 48 hrs by sulforhodamine B assay relative to control; procedure, shortened: as §1
Malme-3M = test: Antiproliferative activity against human Malme-3M cells assessed as cell growth inhibition at 10 uM incubated for 48 hrs by sulforhodamine B assay relative to control; procedure, shortened: as §1
SNB-19 = test: Antiproliferative activity against human SNB-19 cells assessed as cell growth inhibition at 10 uM incubated for 48 hrs by sulforhodamine B assay relative to control; procedure, shortened: as §1
SF-268 = test: Antiproliferative activity against human SF-268 cells assessed as cell growth inhibition at 10 uM incubated for 48 hrs by sulforhodamine B assay relative to control; procedure, shortened: as §1
SW-620 = test: Antiproliferative activity against human SW620 cells assessed as cell growth inhibition at 10 uM incubated for 48 hrs by sulforhodamine B assay relative to control; procedure, shortened: as §1
KM12 = test: Antiproliferative activity against human KM12 cells assessed as cell growth inhibition at 10 uM incubated for 48 hrs by sulforhodamine B assay relative to control; procedure, shortened: as §1
HT-29 = test: Antiproliferative activity against human HT-29 cells assessed as cell growth inhibition at 10 uM incubated for 48 hrs by sulforhodamine B assay relative to control; procedure, shortened: as §1
HCT-15 = test: Antiproliferative activity against human HCT-15 cells assessed as cell growth inhibition at 10 uM incubated for 48 hrs by sulforhodamine B assay relative to control; procedure, shortened: as §2
HCC 2998 = test: Antiproliferative activity against human HCC 2998 cells assessed as cell growth inhibition at 10 uM incubated for 48 hrs by sulforhodamine B assay relative to control; procedure, shortened: as §2
COLO 205 = test: Antiproliferative activity against human COLO 205 cells assessed as cell growth inhibition at 10 uM incubated for 48 hrs by sulforhodamine B assay relative to control; procedure, shortened: as §3
NCI-H322M = test: Antiproliferative activity against human NCI-H322M cells assessed as cell growth inhibition at 10 uM incubated for 48 hrs by sulforhodamine B assay relative to control; procedure, shortened: as §1
NCI-H23 = test: Antiproliferative activity against human NCI-H23 cells assessed as cell growth inhibition at 10 uM incubated for 48 hrs by sulforhodamine B assay relative to control; procedure, shortened: as §1
NCI-H226 = test: Antiproliferative activity against human NCI-H226 cells assessed as cell growth inhibition at 10 uM incubated for 48 hrs by sulforhodamine B assay relative to control; procedure, shortened: as §1
HOP-92 = test: Antiproliferative activity against human HOP-92 cells assessed as cell growth inhibition at 10 uM incubated for 48 hrs by sulforhodamine B assay relative to control; procedure, shortened: as §2
HOP-62 = test: Antiproliferative activity against human HOP-62 cells assessed as cell growth inhibition at 10 uM incubated for 48 hrs by sulforhodamine B assay relative to control; procedure, shortened: as §2
SR = test: Antiproliferative activity against human SR cells assessed as cell growth inhibition at 10 uM incubated for 48 hrs by sulforhodamine B assay relative to control; procedure, shortened: as §1
SNB-75 = test: Antiproliferative activity against human SNB-75 cells assessed as cell growth at 0.0000001 M incubated for 48 hrs by SRB assay relative to control; settings: dose 100 nM, read-out: Activity

c1ccc(Cn2cnc3ccc(-c4nc(-c5ccc6c(c5)ncn6C5CCCCC5)cn5ccnc45)cc32)cc1
CC50 (MOLT-4): > 100 µM
inhibition at 10 µM (T47D): -2.12%
inhibition at 10 µM (MDA-MB-231): -70.1%
inhibition at 10 µM (DU-145): -28.2%
inhibition at 10 µM (UO-31): -51.4%
inhibition at 10 µM (TK-10): 94.8%
inhibition at 10 µM (CAKI-1): 56.7%
inhibition at 10 µM (786-0): -19.4%
inhibition at 10 µM (SK-OV-3): -22.2%
inhibition at 10 µM (OVCAR-4): 83.2%
inhibition at 10 µM (IGROV-1): 94.2%
inhibition at 10 µM (UACC-62): -31.2%
inhibition at 10 µM (UACC-257): -32.7%
inhibition at 10 µM (SK-MEL-28): 99.6%
inhibition at 10 µM (MDA-MB-435): -6.16%
inhibition at 10 µM (Malme-3M): -15.4%
inhibition at 10 µM (SNB-19): 80.4%
inhibition at 10 µM (SF-268): -0.11%
inhibition at 10 µM (SW-620): 97.8%
inhibition at 10 µM (KM12): -39.4%
inhibition at 10 µM (HT-29): -48.7%
inhibition at 10 µM (HCT-15): -9.03%
inhibition at 10 µM (HCC 2998): -88%
inhibition at 10 µM (COLO 205): -29.9%
inhibition at 10 µM (NCI-H322M): 84%
inhibition at 10 µM (NCI-H23): -22.8%
inhibition at 10 µM (NCI-H226): -63.1%
inhibition at 10 µM (HOP-92): -83.6%
inhibition at 10 µM (HOP-62): -9.39%
inhibition at 10 µM (SR): 94.5%
growth at 0.1 µM (SNB-75): 82%
